Measurements taken from paper PMC10203274 (Plant Communications, 2022).
Changes are numbered by the printed parent chain.

What was measured:
[1] = biological target: T1, NbUGT72AY1 (Nicotiana benthamiana, UniProt A0A8K1ZRH3); experiment: UDP-Glo glycosyltransferase assay, acceptor substrate kinetics; format: biochemical
T1 sequence (A0A8K1ZRH3 1-477): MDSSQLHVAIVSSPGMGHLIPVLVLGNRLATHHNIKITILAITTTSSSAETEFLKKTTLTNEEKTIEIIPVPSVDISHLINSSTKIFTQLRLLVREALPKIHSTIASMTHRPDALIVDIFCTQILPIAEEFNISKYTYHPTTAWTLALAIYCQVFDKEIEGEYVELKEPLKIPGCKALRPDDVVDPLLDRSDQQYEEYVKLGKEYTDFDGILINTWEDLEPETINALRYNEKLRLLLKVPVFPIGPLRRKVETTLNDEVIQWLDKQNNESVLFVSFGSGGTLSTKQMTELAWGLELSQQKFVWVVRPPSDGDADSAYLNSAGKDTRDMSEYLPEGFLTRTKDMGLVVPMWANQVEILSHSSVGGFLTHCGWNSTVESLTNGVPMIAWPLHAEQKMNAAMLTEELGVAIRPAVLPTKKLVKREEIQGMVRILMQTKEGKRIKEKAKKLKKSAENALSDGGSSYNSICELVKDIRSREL

[2] = biological target: T2, NbUGT72AY1-R91A (Nicotiana benthamiana, UniProt A0A8K1ZRH3, R91A); experiment: UDP-Glo glycosyltransferase assay, kinetics of mutant; format: biochemical
T2 sequence (A0A8K1ZRH3 1-477 R91A): T1 sequence (A0A8K1ZRH3 1-477) with R91A

[3] = biological target: T3, NbUGT72AY1-R91F (Nicotiana benthamiana, UniProt A0A8K1ZRH3, R91F); experiment: as above; format: biochemical
T3 sequence (A0A8K1ZRH3 1-477 R91F): T1 sequence (A0A8K1ZRH3 1-477) with R91F

[4] = biological target: T4, NbUGT72AY1-R91M (Nicotiana benthamiana, UniProt A0A8K1ZRH3, R91M); experiment: as above; format: biochemical
T4 sequence (A0A8K1ZRH3 1-477 R91M): T1 sequence (A0A8K1ZRH3 1-477) with R91M

[5] = system: StUGT72AY2-chimera (Potato-Tobacco-Potato); experiment: UDP-Glo glycosyltransferase assay, chimeric mutant; format: biochemical, Solanum tuberosum; settings: Figure 5B and 5D
In short: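 N-terminal GST-fusion enzyme expressed in E. coli BL21(DE3) pLysS (1 mM IPTG, 18°C overnight) and glutathione-eluted. Reaction: 2 μg protein, 100 μM UDP-glucose, and varied acceptor substrate (in DMSO) in 50 mM Tris-HCl pH 7.0, 30°C for 20 min. Stopped with HCl, neutralized with Trizma base, then UDP-Glo luminescence after 30 min dark. Michaelis–Menten or Hill fits from at least three repeats.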

[6] = system: Alternaria alternata; settings: in vitro and in vivo; ref Sun et al., 2014; cited from earlier work

COc1cc2ccc(=O)oc2cc1O [scopoletin]
Vi ([1]; Fig S14b series, wild type R91, substrate scopoletin): 4.4 ± 2.3 nmol/min/mg
Vmax ([1]; Figure 5A series, wild type, substrate scopoletin): 264.3 nmol/min/mg
Ki ([1]; Ki, Fig S14b series, wild type R91, substrate scopoletin): 10.7 ± 2.2 µM
Ki ([1]; substrate inhibition (Ki), as stated in the abstract): 4 µM
Ki [2]: 3.3 ± 0.7 µM
Ki [3]: 0.9 ± 0.3 µM
Ki [4]: 27.3 ± 4.2 µM
Vi ([4]; Fig S14b, mutant R91M, substrate scopoletin): 13.1 ± 6.1 nmol/min/mg
enzymatic activity of the chimeric mutant with the substrate [5]: inactive
antifungal activity [6]: strong antifungal activity
